Bioassay records (PubChem BioAssay)
S100A4 MyoIIA – inhibitors of human S100A4 binding to myosin IIA peptide | P26447 | inhibition, % at 10.7 µM | S100A4/TAMRA-MyoIIA peptide fluorescence polarization | hit rate 0.14% among 360,000;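 active means mean inhibition of at least 70% across replicates, with every replicate also reaching that level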
Target sequence (P26447 whole entry, looked up): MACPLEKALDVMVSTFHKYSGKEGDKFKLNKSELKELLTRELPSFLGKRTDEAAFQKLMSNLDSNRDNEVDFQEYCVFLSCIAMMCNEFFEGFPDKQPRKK
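Test system – S100A4 monomer (human) · Compound – single-point compound testing · Schedule – 5 min incubation before reading · Probe or stimulus – TAMRA-labelled myosin IIA heavy-chain peptide probe, 5 nM · Benchmarks – neutral control DMSO, positive control TFP · Medium – Calcium-containing HEPES buffer, pH 7.2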
SIRT5 inh – sirtuin-5 (human) deacylase inhibition; Q9NXA8; hit rate 1.1% among 330,000; inhibition, % at 15 µM; Purified SirT5, succinyl-peptide AMC, trypsin-coupled fluorescence; in the data active means inhibition above about 15%
Target sequence (Q9NXA8 whole entry, looked up): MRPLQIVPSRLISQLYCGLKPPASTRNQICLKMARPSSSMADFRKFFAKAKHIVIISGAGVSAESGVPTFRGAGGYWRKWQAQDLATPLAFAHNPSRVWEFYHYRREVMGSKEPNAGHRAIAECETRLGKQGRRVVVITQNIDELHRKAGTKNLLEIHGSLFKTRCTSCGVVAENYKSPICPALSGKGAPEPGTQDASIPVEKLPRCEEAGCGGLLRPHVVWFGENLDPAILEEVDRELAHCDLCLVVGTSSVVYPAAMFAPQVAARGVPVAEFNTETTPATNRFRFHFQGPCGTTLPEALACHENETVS
ERp5 block – ERp5 (human) disulfide isomerase inhibition | ERp5 insulin aggregation, absorbance 650 nm, 90 min | inhibition, % at 9.99 µM | hit rate 0.05% among 350,000 | AID 651711;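 active means mean replicate inhibition above about 25%, with every replicate also reaching it, limit read from the data, passing the limit was not always enough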
GSIS activator – GLuc luminescence reporter in INS-1E cells, primary screen for activators of glucose-dependent secretion of insulin; INS-1E GLuc reporter insulin secretion, 2-3 h; activation, % at 16.6 µM; hit rate 0.61% among 370,000; AID 743287;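 active means lowest replicate activation of at least 40%, so every replicate reaches that level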
PDI turbidity – inhibitors of human protein disulfide isomerase. hit rate 0.052% among 350,000. PDI insulin aggregation turbidity, A650, 90 min. inhibition, % at 10 µM. P07237;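 active means mean inhibition across replicates of 30% or more, whatever share of single replicates reach that level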
Large screens that a line does not name were inactive; ! = not confirmed by another sample. Most compounds without a hit are left out; they make up all but 1.5% or so of the library.

N#Cc1cc(-c2ccccc2)nc(Oc2ccc(Cl)cc2)n1	none (no result: S100A4 MyoIIA, SIRT5 inh, ERp5 block)
COc1ccc2ccccc2c1/C=N/NC(=O)c1nnn(-c2nonc2N)c1CN(C)C	none
COC(=O)C1=C(C)N(Cc2cccc(C(F)(F)F)c2)C(=NCc2ccccc2C(F)(F)F)NC1c1cccc(C(F)(F)F)c1 (stereo not drawn)	none (no result: GSIS activator, PDI turbidity)
O=C(CN1C(=O)NC(Cc2c[nH]c3ccccc23)C1=O)NCCc1ccccc1 (stereo not drawn)	GSIS activator 103
CC1CCCCN1CCCNC(=O)c1c(O)nc2ccccn2c1=O (stereo not drawn)	none
C[C@H](CO)N1C[C@H](C)[C@H](CN(C)C(=O)Nc2ccc(C(F)(F)F)cc2)OCCCC[C@H](C)Oc2ccc(NS(=O)(=O)c3ccc(Cl)cc3)cc2C1=O	SIRT5 inh 40 (no result: PDI turbidity)
N#Cc1cccc(-c2ccc([C@@H]3[C@@H](CO)N4CCCCN(S(=O)(=O)c5ccccc5)C[C@@H]34)cc2)c1	none (no result: S100A4 MyoIIA, PDI turbidity)
CCCNC(=O)N1C[C@@H](C)[C@@H](OC)CN(C)C(=O)c2ccc(NS(=O)(=O)CC(F)(F)F)cc2OC[C@@H]1C	none (no result: S100A4 MyoIIA, PDI turbidity)
CC(C)CN1C(=O)C(NC(=O)C2CC2)(C(F)(F)F)C2=C1CC(C)(C)CC2=O (stereo not drawn)	SIRT5 inh 36
Cc1nn(CCO)c2ncc(C(=O)c3cc(Cl)ccc3O)cc12	none
Cc1ccc(S(=O)(=O)N(C)C[C@@H]2Oc3c(NC(=O)Nc4ccc(F)cc4)cccc3C(=O)N([C@H](C)CO)C[C@@H]2C)cc1	none (no result: PDI turbidity)
COc1ccc(C(=O)Nc2cc(=O)[nH]c3ncnn23)cc1	SIRT5 inh 31
COc1ccc(S(=O)(=O)Nc2ccc3c(c2)C(=O)N([C@H](C)CO)C[C@@H](C)[C@@H](CN(C)Cc2ccccc2)OCCCC[C@H](C)O3)cc1	none (no result: S100A4 MyoIIA, SIRT5 inh, ERp5 block, PDI turbidity)
C[C@H]1CN([C@@H](C)CO)C(=O)c2cc(NS(=O)(=O)c3ccc(F)cc3)ccc2O[C@@H]1CN(C)CC1CC1	none (no result: PDI turbidity)
CCn1c(SCC(=O)Nc2ccc(Cl)cc2)nc2nc3c(cc2c1=O)CCCC3	none (no result: S100A4 MyoIIA, SIRT5 inh, ERp5 block)
CC(C)(C)OC(=O)N(CCc1ccccc1)Cc1ccccc1OCc1cccc(NC(=O)C2CCCC2)c1	SIRT5 inh 29
COc1cccc(-c2ccc([C@@H]3[C@@H](CO)N4CCCCN(S(=O)(=O)c5cn(C)cn5)C[C@@H]34)cc2)c1	none (no result: PDI turbidity)
COc1ccc(NC(=O)C2CCCN(c3cnccn3)C2)c(OC)c1 (stereo not drawn)	SIRT5 inh 16
CN(C)c1ccc(O)c2c1CC1CC3[C@@H](N(C)C)C(=O)C(C(N)=O)=C(O)[C@]3(O)C(=O)C1=C2O (stereo partly drawn)	SIRT5 inh 34
C=C1C(=O)OC2C1CCC(C)=C1C(=O)C3OC3(C)C12 (stereo not drawn)	GSIS activator 134 (no result: PDI turbidity)
CCCCCc1cc(=O)oc2c(C(CCN3CCCC(C)C3)c3ccc(OC)cc3)c(OC)cc(OC)c12 (stereo not drawn)	GSIS activator 339 (no result: SIRT5 inh)
C[C@@H]1CN([C@H](C)CO)S(=O)(=O)c2ccc(/C=C/c3ccccc3)cc2O[C@@H]1CN(C)C(=O)Nc1cc(F)ccc1F	SIRT5 inh 25 (no result: PDI turbidity)
O=C(CN1CCOCC1)N1CCCCN2[C@@H](CO)[C@@H](c3ccc(-c4ccccc4)cc3)[C@@H]2C1	none (no result: PDI turbidity)
C[C@@H]1CCCCO[C@@H](CN(C)Cc2ccc(C(F)(F)F)cc2)[C@H](C)CN([C@H](C)CO)C(=O)c2cc(NS(=O)(=O)c3ccccc3)ccc2O1	SIRT5 inh 18.0 (no result: PDI turbidity)
Cn1ccnc1C(OC(=O)c1ccccc1)C(F)(F)F (stereo not drawn)	SIRT5 inh 15 (no result: GSIS activator)
C[C@H]1CN([C@@H](C)CO)C(=O)c2cccc(NC(=O)c3ccncc3)c2O[C@H]1CN(C)Cc1ccc(Oc2ccccc2)cc1	none (no result: GSIS activator, PDI turbidity)
Cc1ccc(C)c(S(=O)(=O)N2CCN(C(=O)c3ccc(N4CCCC4)c([N+](=O)[O-])c3)CC2)c1	none
CCCCNC(=O)N1CCN(Cc2ccc(F)cc2)CC1	SIRT5 inh 20
Cc1nc2c(c(N3CCOCC3)n1)OCC(=O)N2	GSIS activator 73
COc1ccc(NC(=O)Nc2ccc3c(c2)CC(=O)N([C@@H](C)CO)C[C@H](C)[C@H](CN(C)C(=O)Nc2ccc(OC)cc2)O3)cc1	none (no result: PDI turbidity)
COc1ccc(S(=O)(=O)N(C)C[C@@H]2Oc3ccc(NC(=O)C4CCCCC4)cc3CC(=O)N([C@H](C)CO)C[C@H]2C)cc1	none (no result: PDI turbidity)
COCCCNC(=O)CNC(=O)c1nn(-c2ccc(OC)c(Cl)c2)c(=O)c2ccccc12	SIRT5 inh 17
CCN1[C@@H]2Cn3c(ccc(/C=C/c4ccccc4)c3=O)[C@H]1[C@@H](C(=O)N1CCCCC1)[C@@H]2CO	none (no result: S100A4 MyoIIA, SIRT5 inh, ERp5 block, PDI turbidity)
CO[C@@H]1CN(C)C(=O)c2cc(NC(=O)Nc3ccc4c(c3)OCO4)ccc2OC[C@H](C)NC[C@H]1C	none (no result: SIRT5 inh, PDI turbidity)
COc1ccc(CN(C)C(=O)c2cc(-c3ccc(OC)c(OC)c3)nc3ccccc23)c(OC)c1	GSIS activator 58
C[C@H](CO)N1C[C@H](C)[C@@H](CN(C)CC2CCCCC2)Oc2ccc(NS(=O)(=O)c3ccc(F)cc3)cc2CC1=O	SIRT5 inh 16 (no result: PDI turbidity)
C[C@@H]1CN([C@H](C)CO)S(=O)(=O)c2ccc(C#CC3CC3)cc2O[C@H]1CN(C)Cc1ccc(F)cc1	SIRT5 inh 16 (no result: PDI turbidity)
CCOc1ncnc2c1oc1nc(CC(C)C)c3c(c12)CC(C)(C)OC3	none
CCCC(=O)Nc1ccc2c(c1)C(=O)N(C)C[C@H](OC)[C@@H](C)CN(Cc1cncnc1)[C@H](C)CO2	none (no result: PDI turbidity)
COC(=O)C1=C(C)N(Cc2cccc(C(F)(F)F)c2)C(=NCc2ccc(OC)cc2)NC1c1ccccc1C(F)(F)F (stereo not drawn)	SIRT5 inh 15, GSIS activator 40 (no result: PDI turbidity)
CC(C)NC(=O)N[C@H]1CC[C@H](CCNC(=O)C2CCOCC2)O[C@@H]1CO	none (no result: PDI turbidity)
C[C@H](CO)N1C[C@H](C)[C@@H](CN(C)CC2CCCCC2)Oc2c(NS(=O)(=O)c3ccc(F)cc3)cccc2C1=O	SIRT5 inh 27!
Cc1ccccc1-c1ccc2c(c1)O[C@H](CN(C)C(=O)Nc1ccc(F)cc1)[C@H](C)CN([C@H](C)CO)S2(=O)=O	SIRT5 inh 16 (no result: PDI turbidity)
CCCCCN(C(=O)CCC(=O)OCC(=O)c1ccc(C(C)(C)C)cc1)c1c(N)n(CCCC)c(=O)[nH]c1=O	none
O=C1Nc2cnc(Cl)nc2Nc2ccccc21	GSIS activator 87 (no result: PDI turbidity)
CC1CCN(S(=O)(=O)N2CCC(C(=O)N3CCC(N(C)CC4CCCO4)CC3)CC2)CC1 (stereo not drawn)	SIRT5 inh 18 (no result: PDI turbidity)
CC(C)CC#Cc1ccc2c(c1)O[C@@H](CN(C)Cc1ccccc1F)[C@H](C)CN([C@H](C)CO)S2(=O)=O	SIRT5 inh 22 (no result: PDI turbidity)
CCc1ccc(C(=O)COC(=O)C(Cc2ccccc2)NC(=O)C2CCC(C)CC2)cc1 (stereo not drawn)	GSIS activator 48 (no result: S100A4 MyoIIA, SIRT5 inh, ERp5 block)
